Laboratory results reported in ChEMBL document CHEMBL4138300 (ACS Med Chem Lett, 2018).
Calls of active or inactive are those of the source. No cut-off for these calls is given here.

Experiments:
EZH2 (Homo sapiens) = test: Inhibition of human N-terminal His-tagged EZH2/flag-tagged EED/SUZ12/AEBP2/RBAP48 A677G mutant (2 to end residues) expressed in baculovirus infected Sf9 insect cells using histone H3 (1 to 50 residues)-GGK as substrate after 2 hrs in presence of SAM by fluorescence assay
Pfeiffer [1] = test: Cytotoxicity against human Pfeiffer cells assessed as decrease in cell viability after 5 days by CellTiter-Glo reagent based luminescence assay; assay type: functional; details: 120 h
[2] = Stability of the compound in human liver microsomes; assay type: ADME, microsome
[3] = Stability of the compound in rat liver microsomes; assay type: ADME, microsome
[4] = AUC (0 to t) in ICR mouse at 10 mg/kg administered via oral gavage; assay type: ADME, organism-based; details: in vivo
Procedure, shortened: (§1)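 Single oral dose given as a CMC-Na suspension: rats 5 mg/kg, mice 10 mg/kg. Oral bioavailability was set against the matching iv arm (rats 0.5 mg/kg, mice 1.0 mg/kg).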

[5] = Half life in human liver microsomes; assay type: ADME, microsome
[6] = Half life in rat liver microsomes; assay type: ADME, microsome
Pfeiffer [7] = test: Antitumor activity against human Pfeiffer cells xenografted in athymic nude mouse assessed as tumor growth inhibition administered po qd for 20 days measured twice per week; assay type: functional, organism-based
Procedure, shortened: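 Pfeiffer xenografts were grown to about 150-200 mm³ before dosing. Compound was given orally once daily for 20 days at 10, 30 or 100 mg/kg. A reference EZH2 inhibitor (100 mg/kg) was run alongside. Tumor size reduction was the efficacy read-out.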

[8] = Apparent volume of distribution during terminal phase in Sprague-Dawley rat at 5 mg/kg administered via oral gavage; assay type: ADME, organism-based; details: in vivo, read-out: Vz/F
Procedure, shortened: as §1

[9] = Apparent clearance during terminal phase in ICR mouse at 10 mg/kg administered via oral gavage; assay type: ADME, organism-based; details: in vivo, read-out: CLz/F
Procedure, shortened: as §1

[10] = Half life in ICR mouse at 10 mg/kg administered via oral gavage; assay type: ADME, organism-based; details: in vivo
Procedure, shortened: as §1

[11] = Apparent clearance during terminal phase in Sprague-Dawley rat at 5 mg/kg administered via oral gavage; assay type: ADME, organism-based; details: in vivo, read-out: CLz/F
Procedure, shortened: as §1

Pfeiffer [12] = test: Antitumor activity against human Pfeiffer cells xenografted in athymic nude mouse assessed as tumor growth inhibition at 100 mg/kg, po qd administered for 20 days measured twice per week; assay type: functional
Procedure, shortened: (§2)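 Pfeiffer xenografts were grown to about 150-200 mm³ before dosing. The compound was given orally once daily for 20 days at the dose in each line (10, 30 or 100 mg/kg), with a reference EZH2 inhibitor dosed at 100 mg/kg. Tumor growth inhibition was expressed as percent reduction in tumor size.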

[13] = Cmax in Sprague-Dawley rat at 5 mg/kg administered via oral gavage; assay type: ADME, organism-based; design: dose 5 mg/kg, route oral; details: in vivo
Procedure, shortened: as §1

Pfeiffer [14] = test: Antitumor activity against human Pfeiffer cells xenografted in athymic nude mouse assessed as tumor growth inhibition at 10 mg/kg, po qd administered for 20 days measured twice per week; assay type: functional; details: 480 h, read-out: TGI
Procedure, shortened: as §2

[15] = molecular target: T1, Histone-lysine N-methyltransferase EZH2 (Homo sapiens, UniProt Q15910); test: Inhibition of EZH2 in human WSU-DLCL2 cells assessed as reduction in H3K27 trimethylation after 3 days by Western blot analysis; assay type: cell-based
Target sequence in this assay (Q15910 whole entry): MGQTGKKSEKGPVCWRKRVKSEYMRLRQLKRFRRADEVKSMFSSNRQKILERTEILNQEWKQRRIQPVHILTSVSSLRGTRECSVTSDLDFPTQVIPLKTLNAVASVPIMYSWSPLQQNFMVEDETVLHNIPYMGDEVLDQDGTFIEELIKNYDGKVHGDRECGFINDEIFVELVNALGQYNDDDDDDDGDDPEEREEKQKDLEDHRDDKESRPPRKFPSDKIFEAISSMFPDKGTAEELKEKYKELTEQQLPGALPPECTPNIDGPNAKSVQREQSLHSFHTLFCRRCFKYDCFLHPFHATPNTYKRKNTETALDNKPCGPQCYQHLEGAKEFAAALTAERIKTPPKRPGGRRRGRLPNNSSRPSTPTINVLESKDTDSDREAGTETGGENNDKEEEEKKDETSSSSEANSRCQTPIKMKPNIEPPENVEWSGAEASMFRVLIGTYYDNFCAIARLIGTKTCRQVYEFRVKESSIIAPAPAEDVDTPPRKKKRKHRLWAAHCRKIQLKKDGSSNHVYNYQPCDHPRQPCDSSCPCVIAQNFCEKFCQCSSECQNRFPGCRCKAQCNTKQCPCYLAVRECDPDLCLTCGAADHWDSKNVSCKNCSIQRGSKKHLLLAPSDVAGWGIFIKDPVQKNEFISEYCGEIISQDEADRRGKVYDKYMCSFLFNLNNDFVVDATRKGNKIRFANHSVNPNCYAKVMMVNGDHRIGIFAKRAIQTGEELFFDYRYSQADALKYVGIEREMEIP

[16] = Cmax in ICR mouse at 10 mg/kg administered via oral gavage; assay type: ADME, organism-based; design: dose 10 mg/kg, route oral; details: in vivo
Procedure, shortened: as §1

[17] = Mean residence time (0 to infinity) in ICR mouse at 10 mg/kg administered via oral gavage; assay type: ADME, organism-based; details: in vivo
Procedure, shortened: as §1

[18] = Mean residence time (0 to infinity) in Sprague-Dawley rat at 5 mg/kg administered via oral gavage; assay type: ADME, organism-based; details: in vivo
Procedure, shortened: as §1

[19] = Apparent volume of distribution during terminal phase in ICR mouse at 10 mg/kg administered via oral gavage; assay type: ADME, organism-based; details: in vivo, read-out: Vz/F
Procedure, shortened: as §1

[20] = Oral bioavailability in Sprague-Dawley rat at 5 mg/kg administered via gavage; assay type: ADME, organism-based; details: in vivo
Procedure, shortened: as §1

[21] = AUC (0 to t) in Sprague-Dawley rat at 0.5 mg/kg, iv; assay type: ADME, organism-based; details: in vivo
Procedure, shortened: (§3)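 Single intravenous dose: rats 0.5 mg/kg, mice 1.0 mg/kg. Plasma exposure and terminal-phase parameters were calculated from the concentration–time profile. These serve as the iv reference for bioavailability.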

[22] = AUC (0 to t) in ICR mouse at 1 mg/kg, iv; assay type: ADME, organism-based; details: in vivo
Procedure, shortened: as §3

Mus musculus [23] = test: Apparent volume of distribution during terminal phase in ICR mouse at 1 mg/kg, iv; assay type: ADME, organism-based; details: in vivo
Procedure, shortened: as §3

[24] = molecular target: T1, Histone-lysine N-methyltransferase EZH2; test: Inhibition of EZH2 in human Pfeiffer cells assessed as reduction in H3K27 trimethylation after 3 days by Western blot analysis; assay type: cell-based
Pfeiffer [25] = test: Antitumor activity against human Pfeiffer cells xenografted in athymic nude mouse assessed as tumor growth inhibition at 30 mg/kg, po qd administered for 20 days measured twice per week; assay type: functional; details: 480 h, read-out: TGI
Procedure, shortened: as §2

Rattus norvegicus = test: Apparent volume of distribution during terminal phase in Sprague-Dawley rat at 0.5 mg/kg, iv; assay type: ADME, organism-based; details: in vivo
Procedure, shortened: as §3

[26] = Protein binding in mouse plasma; assay type: ADME, cell-free; details: read-out: PPB (converted)
[27] = Half life in Sprague-Dawley rat at 5 mg/kg administered via oral gavage; assay type: ADME, organism-based; details: in vivo
Procedure, shortened: as §1

[28] = Oral bioavailability in ICR mouse at 10 mg/kg administered via gavage; assay type: ADME, organism-based; details: in vivo
Procedure, shortened: as §1

[29] = Mean residence time (0 to infinity) in ICR mouse at 1 mg/kg, iv; assay type: ADME, organism-based; details: in vivo
Procedure, shortened: as §3

[30] = Protein binding in human plasma; assay type: ADME, cell-free; details: read-out: PPB (converted)
[31] = Mean residence time (0 to infinity) in Sprague-Dawley rat at 0.5 mg/kg, iv; assay type: ADME, organism-based; details: in vivo
Procedure, shortened: as §3

[32] = AUC (0 to t) in Sprague-Dawley rat at 5 mg/kg administered via oral gavage; assay type: ADME, organism-based; details: in vivo
Procedure, shortened: as §1

Mus musculus [33] = test: Toxicity in athymic nude mouse xenografted with human Pfeiffer cells assessed as body weight loss at 10 to 100 mg/kg, po qd administered for 20 days measured twice per week; assay type: organism-based; details: in vivo, 480 h
[34] = Protein binding in rat plasma; assay type: ADME, cell-free; details: read-out: PPB (converted)

CCc1c(N(CC)C2CCOCC2)cc2oc(CN3CCOCC3)cc2c1C(=O)NCc1c(C)cc(C)[nH]c1=O
IC50 (EZH2 (Homo sapiens)): 4.6 nM
IC50 (Pfeiffer [1]): 14 nM
Stability [2]: Stable
Stability [3]: Stable

CCc1c(N(CC)C2CCOCC2)cc2oc(CN3CCCCC3)cc2c1C(=O)NCc1c(OC)cc(C)[nH]c1=O
IC50 (EZH2 (Homo sapiens)): 6.4 nM
IC50 (Pfeiffer [1]): 2 nM
Stability [2]: Stable
Stability [3]: Stable

CCc1cc(C)[nH]c(=O)c1CNC(=O)c1c(C)c(N(CC)C2CCOCC2)cc2occc12
IC50 (EZH2 (Homo sapiens)): 0.6 nM
IC50 (Pfeiffer [1]): 220 nM

CCc1c(N(CC)C2CCOCC2)cc2oc(C3CCN(C)CC3)cc2c1C(=O)NCc1c(C)cc(C)[nH]c1=O
IC50 (EZH2 (Homo sapiens)): 6.1 nM
IC50 (Pfeiffer [1]): 7 nM
AUC(0-t) [4]: 439 ng·h/mL
half-life [5]: > 1 h
half-life [6]: > 1 h

CCN(c1cc(C(=O)NCc2c(OC)cc(C)[nH]c2=O)c2ccoc2c1)C1CCOCC1
IC50 (EZH2 (Homo sapiens)): 331 nM
IC50 (Pfeiffer [1]): > 5000 nM

CCN(c1cc2occc2c(C(=O)NCc2c(C(F)(F)F)cc(C)[nH]c2=O)c1C)C1CCOCC1
IC50 (EZH2 (Homo sapiens)): 4.6 nM
IC50 (Pfeiffer [1]): 3300 nM

CCN(c1cc2oc(C#N)cc2c(C(=O)NCc2c(OC)cc(C)[nH]c2=O)c1C)C1CCOCC1
IC50 (EZH2 (Homo sapiens)): 0.8 nM
IC50 (Pfeiffer [1]): 17 nM

CCN(c1cc2sccc2c(C(=O)NCc2c(C)cc(C)[nH]c2=O)c1C)C1CCOCC1
IC50 (EZH2 (Homo sapiens)): 6 nM
IC50 (Pfeiffer [1]): 1830 nM

CCN(c1cc2oc(F)cc2c(C(=O)NCc2c(OC)cc(C)[nH]c2=O)c1C)C1CCOCC1
IC50 (EZH2 (Homo sapiens)): 4.1 nM
IC50 (Pfeiffer [1]): 160 nM

CCN(c1cc2oc(Cl)cc2c(C(=O)NCc2c(OC)cc(C)[nH]c2=O)c1C)C1CCOCC1
IC50 (EZH2 (Homo sapiens)): 0.4 nM
IC50 (Pfeiffer [1]): 21 nM

CCc1c(N(CC)C2CCOCC2)cc2occc2c1C(=O)NCc1c(OC)cc(C)[nH]c1=O
IC50 (EZH2 (Homo sapiens)): 3.3 nM
IC50 (Pfeiffer [1]): 15 nM

CCN(c1cc2occc2c(C(=O)NCc2c(C)cc(C)[nH]c2=O)c1C)C1CCOCC1
IC50 (EZH2 (Homo sapiens)): 4 nM
IC50 (Pfeiffer [1]): 240 nM

CCN(c1cc2oc(C(F)(F)F)cc2c(C(=O)NCc2c(OC)cc(C)[nH]c2=O)c1C)C1CCOCC1
IC50 (EZH2 (Homo sapiens)): 2.7 nM
IC50 (Pfeiffer [1]): 17 nM

CCN(c1cc2occc2c(C(=O)NCc2ccc(C)[nH]c2=O)c1Cl)C1CCOCC1
IC50 (EZH2 (Homo sapiens)): 6.5 nM
IC50 (Pfeiffer [1]): 150 nM

CCN(c1cc2occc2c(C(=O)NCc2c(OC)cc(C)[nH]c2=O)c1C(F)(F)F)C1CCOCC1
IC50 (EZH2 (Homo sapiens)): 2000 nM

CCc1c(N(CC)C2CCOCC2)cc2oc(C3CCN(C(C)C)CC3)cc2c1C(=O)NCc1c(C)cc(C)[nH]c1=O
TGI (Pfeiffer [7]): Dose-dependent effect
IC50 (Pfeiffer [1]): 6 nM
Vd/F [8]: 24.1 L/kg
CL/F [9]: 202 mL/min/kg
half-life [10]: 1.3 h
CL/F [11]: 287 mL/min/kg
inhibition in vivo at 100 mg/kg (Pfeiffer [12]; 480 h, read-out: TGI): 97%
Cmax [13]: 93 ng/mL
inhibition in vivo at 10 mg/kg (Pfeiffer [14]): 28%
IC50 [15]: 55 nM
Cmax [16]: 257 ng/mL
MRT inf [17]: 2.7 h
MRT inf [18]: 3 h
Vd/F [19]: 21.9 L/kg
bioavailability [20]: 9%
AUC(0-t) [21]: 325 ng·h/mL
AUC(0-t) [4]: 774 ng·h/mL
AUC(0-t) [22]: 483 ng·h/mL
Vz/F (Mus musculus [23]): 3.679 L/kg
IC50 [24]: 8 nM
inhibition [24]: Dose-dependent effect
inhibition in vivo at 30 mg/kg (Pfeiffer [25]): 83%
Vz/F (Rattus norvegicus): 2.556 L/kg
half-life [5]: > 0.5 h
fraction unbound [26]: 0.073
half-life [27]: 1 h
bioavailability [28]: 16%
MRT inf [29]: 1.3 h
fraction unbound [30]: 0.061
MRT inf [31]: 1 h
AUC(0-t) [32]: 239 ng·h/mL
half-life [6]: > 0.5 h
Activity (Mus musculus [33]): Non-Toxic
fraction unbound [34]: 0.06

CCN(c1cc2oc(C3CC3)cc2c(C(=O)NCc2c(OC)cc(C)[nH]c2=O)c1C)C1CCOCC1
IC50 (EZH2 (Homo sapiens)): 0.5 nM
IC50 (Pfeiffer [1]): 11 nM

CCN(c1cc2occ(C)c2c(C(=O)NCc2c(OC)cc(C)[nH]c2=O)c1C)C1CCOCC1
IC50 (EZH2 (Homo sapiens)): 5.9 nM
IC50 (Pfeiffer [1]): 1300 nM

CCN(c1cc2oc(C)cc2c(C(=O)NCc2c(OC)cc(C)[nH]c2=O)c1C)C1CCOCC1
IC50 (EZH2 (Homo sapiens)): 2.9 nM
IC50 (Pfeiffer [1]): 14 nM

CCN(c1cc2occc2c(C(=O)NCc2c(OC)cc(C)[nH]c2=O)c1C)C1CCOCC1
IC50 (EZH2 (Homo sapiens)): 4 nM
IC50 (Pfeiffer [1]): 20 nM

CCc1c(N(CC)C2CCOCC2)cc2oc(CN3CCOCC3)cc2c1C(=O)NCc1c(OC)cc(C)[nH]c1=O
IC50 (EZH2 (Homo sapiens)): 7.8 nM
IC50 (Pfeiffer [1]): 3 nM
Stability [2]: Stable
Stability [3]: Stable

CCc1c(N(CC)C2CCOCC2)cc2oc(CN3CCN(C)CC3)cc2c1C(=O)NCc1c(OC)cc(C)[nH]c1=O
IC50 (EZH2 (Homo sapiens)): 0.1 nM
IC50 (Pfeiffer [1]): 8 nM
Stability [2]: Stable
Stability [3]: Stable

CCN(c1cc2oc(C)cc2c(C(=O)NCc2c(C)cc(C)[nH]c2=O)c1C)C1CCOCC1
IC50 (EZH2 (Homo sapiens)): 3.8 nM
IC50 (Pfeiffer [1]): 21 nM

CCN(c1cc(-c2ccc(CN3CCOCC3)cc2)cc(C(=O)NCc2c(C)cc(C)[nH]c2=O)c1C)C1CCOCC1 [TAZEMETOSTAT]
IC50 (Pfeiffer [1]): 38 nM
TGI (Pfeiffer [12]): Active
Activity (Mus musculus [33]): Non-Toxic
